From ChEMBL document CHEMBL1130629, “Fused aminotetralins: novel antagonists with high selectivity for the dopamine D3 receptor” (Bioorg Med Chem Lett, 1998) come the findings set out here.

Broadly, the Ki is the equilibrium dissociation constant of an inhibitor or competing ligand from its target. Read a low Ki as tighter binding. A word on the clearance: it is a measure of how efficiently the substance is removed, as volume per time. Higher therefore signals efficient removal.

SMILES strings stand for the structures.

For data set [1], the target named is D(3) dopamine receptor (Homo sapiens, UniProt P35462). In words: Binding affinity at Dopamine receptor D3 expressed in CHO cells by [125I]iodosulpiride displacement. The class given is cell-based.
Sequence of D(3) dopamine receptor (P35462 whole entry): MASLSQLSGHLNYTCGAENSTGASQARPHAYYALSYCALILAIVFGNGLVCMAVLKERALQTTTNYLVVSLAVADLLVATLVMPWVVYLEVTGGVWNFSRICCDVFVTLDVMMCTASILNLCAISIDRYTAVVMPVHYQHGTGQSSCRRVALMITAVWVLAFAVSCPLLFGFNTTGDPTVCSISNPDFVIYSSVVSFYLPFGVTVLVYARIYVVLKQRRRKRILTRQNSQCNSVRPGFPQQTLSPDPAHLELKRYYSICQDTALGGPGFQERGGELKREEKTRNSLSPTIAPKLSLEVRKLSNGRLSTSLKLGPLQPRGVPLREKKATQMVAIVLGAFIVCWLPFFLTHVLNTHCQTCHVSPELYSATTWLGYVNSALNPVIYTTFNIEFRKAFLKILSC
For data set [2], the target named is T1, D(2) dopamine receptor (Homo sapiens, UniProt P14416). In words: Binding affinity at Dopamine receptor D2 expressed in CHO cells by [125I]iodosulpiride displacement. The data set is classed as cell-based.
T1 sequence (P14416 whole entry, the tested form may be a part): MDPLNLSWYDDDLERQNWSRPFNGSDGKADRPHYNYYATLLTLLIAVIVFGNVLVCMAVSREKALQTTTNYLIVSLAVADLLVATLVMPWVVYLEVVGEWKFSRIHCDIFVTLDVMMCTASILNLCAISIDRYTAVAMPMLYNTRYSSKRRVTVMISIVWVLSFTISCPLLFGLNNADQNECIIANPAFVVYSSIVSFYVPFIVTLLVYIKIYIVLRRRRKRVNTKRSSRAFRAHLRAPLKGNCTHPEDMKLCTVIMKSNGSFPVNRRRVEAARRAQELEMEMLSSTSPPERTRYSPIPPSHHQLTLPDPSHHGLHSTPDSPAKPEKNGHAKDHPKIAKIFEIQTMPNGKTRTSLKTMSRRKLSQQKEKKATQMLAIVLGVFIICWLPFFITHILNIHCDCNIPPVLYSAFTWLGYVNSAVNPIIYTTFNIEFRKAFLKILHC
A short description of data set [3]: Compound was evaluated for the rate of clearance in rat upon intravenous administration. The data set is classed as ADME, organism-based. Particulars: in vivo. A digest of the protocol: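 Relative blood clearance measured at steady state. Compound dissolved in 5% (w/v) aqueous glucose with 2% (v/v) DMSO and 10% Encapsin HPB, target concentration 0.2 mg free base/ml. Given to rats as a constant-rate iv infusion over 12 h at a target 1 mg free base/kg/h, n = 3. Serial blood samples taken over the last 2 h to confirm steady state, then terminal exsanguination. Parent compound in blood measured by LC/MS/MS.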

Data set [4] deals with T1, D(2) dopamine receptor. The data set is described as follows: Displacement of [125I]iodosulpiride from Dopamine receptor D2 expressed in CHO cells. The data set is classed as cell-based. For orientation: Loss of bound radioactivity is the signal in a displacement assay; it reports binding, not function.

With `O=C(NCCCCN1CCC[C@H]2c3ccc(O)cc3CC[C@@H]21)c1ccc(-c2ccccc2)cc1`, the values for the Ki in data set [1] and in data set [2] were 7.94 nM and 501 nM, respectively.
In data set [3], `CS(=O)(=O)Oc1cccc2c1CC[C@@H]1[C@@H]2CCCN1CCCCNC(=O)c1ccc(-c2ccccc2)cc1` [listing 1 of 2 here] yielded a clearance of 61 mL/min/kg. In addition, the Ki in data set [1] was 10 nM; in data set [2] it was 316 nM.
For the compound `CS(=O)(=O)Oc1cccc2c1CC[C@@H]1[C@@H]2CCCN1CCCCNC(=O)c1ccc(-c2ccccc2)cc1` [listing 2 of 2 here], the Ki in data set [1] and in data set [2] was 1260 nM each time.
In the case of `CS(=O)(=O)Oc1cccc2c1CC[C@H]1[C@H]2CCN1CCCCNC(=O)c1ccc(-c2ccccc2)cc1`, the Ki is 5.01 nM in data set [1] and 316 nM in data set [2].
For the compound `CS(=O)(=O)Oc1ccc2c(c1)CC[C@H]1[C@H]2CCN1CCCCNC(=O)c1ccc(-c2ccccc2)cc1`, the Ki in data set [1] was 50.1 nM; in data set [2] it was 1000 nM.
On to `CS(=O)(=O)Oc1ccc2c(c1)CC[C@H]1[C@H]2CCCN1CCCCNC(=O)c1ccc(-c2ccccc2)cc1`, for which the Ki was 200 nM in data set [1] and 2000 nM in data set [2].
Consider `O=C(NCCCCN1CCC[C@@H]2c3ccccc3CC[C@@H]21)c1ccc(-c2ccccc2)cc1`, for which the values for the inhibition constant (Ki) in data set [4] and in data set [1] were 794 nM and 251 nM, respectively.
Turning to `COc1cccc2c1CC[C@H]1[C@H]2CCCN1CCCCNC(=O)c1ccc(-c2ccccc2)cc1` (single isomer, unassigned), the Ki in data set [1] was 7.94 nM; in data set [2] it was 501 nM.
The matching figures for `CS(=O)(=O)Oc1cccc2c1CC[C@H]1[C@@H]2CCCN1CCCCNC(=O)c1ccc(-c2ccccc2)cc1`: 251 nM and 398 nM.
For `O=C(NCCCCN1CC[C@H]2c3ccc(O)cc3CC[C@@H]21)c1ccc(-c2ccccc2)cc1`, the Ki in data set [1] is 12.6 nM; in data set [2] it was 316 nM.
On to `COc1cccc2c1CC[C@H]1[C@H]2CCN1CCCCNC(=O)c1ccc(-c2ccccc2)cc1`, for which the Ki in data set [1] was 15.8 nM; in data set [2], 631 nM.
As for `O=C(NCCCCN1CC[C@H]2c3ccccc3CC[C@@H]21)c1ccc(-c2ccccc2)cc1`, the Ki in data set [1] is 15.8 nM; in data set [2], 501 nM.
Taken in the same sequence, the figures for `CS(=O)(=O)Oc1cccc2c1CC[C@H]1[C@H]2CCCN1CCCCNC(=O)c1ccc(-c2ccccc2)cc1` were 6.31 nM and 251 nM.
For the compound `O=C(NCCCCN1CC[C@@H]2c3ccccc3CC[C@@H]21)c1ccc(-c2ccccc2)cc1`, in data set [3], the clearance was determined as 59 mL/min/kg. Besides, the values for the Ki in data set [1] and in data set [2] were 50.1 nM and 501 nM, respectively.
Consider `O=C(NCCCCN1CC[C@H]2c3cccc(O)c3CC[C@@H]21)c1ccc(-c2ccccc2)cc1`, for which the figures for the Ki in data set [1] and in data set [2] were 2 nM and 63.1 nM, respectively.
`COc1cccc2c1CC[C@@H]1[C@@H]2CCCN1CCCCNC(=O)c1ccc(-c2ccccc2)cc1`: the inhibition constant Ki in data set [1] and in data set [2] was 794 nM in each case.
Regarding `CCCN(CCCCNC(=O)c1ccc(-c2ccccc2)cc1)C1CCc2c(Cl)cccc2C1` (stereo not drawn), the clearance in data set [3] was 96 mL/min/kg.
In data set [3], `O=C(NCCCCN1CCC[C@@H]2c3ccccc3CC[C@H]21)c1ccc(-c2ccccc2)cc1` had a clearance of 46 mL/min/kg. Besides, the Ki is 15.8 nM in data set [1] and 501 nM in data set [2].
